From ChEMBL document CHEMBL2311473, “Characterization of antimicrobial, cytotoxic, and antiendotoxin properties of short peptides with different hydrophobic amino acids at "a" and "d" positions of a heptad repeat sequence” (J Med Chem, 2013) come the findings set out here.

≈ marks a conversion by molar mass, not a printed value. Calls of active or inactive are those of the source.

By inhibition is commonly meant the change of the read-out against control, counted positive when it falls. The MIC is the smallest concentration in the dilution series that meets the test's criterion for growth inhibition. Higher therefore signals weaker potency.

The subject of data set [1] is Lipopolysaccharide (LPS). Briefly: Binding affinity to LPS assessed as inhibition of LPS-induced LAL enzyme activation at 9 uM after 30 mins by spectrophotometric analysis. The method, boiled down:
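Chromogenic limulus amoebocyte lysate endotoxin kit. Peptide binding to LPS estimated from inhibition of LPS-induced LAL enzyme activation, i.e. reduced substrate colour, and reported as percentage LPS binding.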

The subject of data set [2] is Lipopolysaccharide (LPS). Briefly: Binding affinity to LPS assessed as increase in helical structure at 36 uM by circular dichroism analysis. The method, boiled down:
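CD spectra of peptides (36 μM) recorded alone and with LPS at 3.8 and 6.25 μM.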

For data set [3], the system named is RAW264.7. Briefly: Antiinflammatory activity in mouse RAW264.7 cells assessed as downregulation of LPS-induced iNOS2 expression at 4.5 uM after 24 hrs by Western blotting analysis. It counts as functional, cell-based. In a few lines: (§1)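 RAW 264.7 cells (~2 × 10^5) stimulated with LPS 1 μg/mL plus peptide 4.5 μM for 24 h. Cells washed in ice-cold PBS and lysed in Laemmli buffer. SDS-PAGE (8% gel iNOS-2, 12% TNF-α), nitrocellulose transfer, alkaline phosphatase secondary with NBT/BCIP. Band densities normalized to β-actin. LPS-only and untreated cells served as controls.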

Data set [4] has as its system RAW264.7. Nature of the data set: Antiinflammatory activity in mouse RAW264.7 cells assessed as downregulation of LPS-induced TNFalpha expression at 4.5 uM after 24 hrs by Western blotting analysis. It counts as functional, cell-based. In a few lines: as §1
For orientation: In western blotting, separated proteins are transferred to a membrane and probed.

Data set [5] can be described thus: Binding affinity to PE/PG lipid vesicles assessed as decrease in decrease in acrylamide-induced tryptophan fluorescence quenching at 1 uM. It counts as physicochemical. In a few lines: (§2)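 Acrylamide quencher added in aliquots from 3.0 M stock to peptide with PC/Chol (8:1) or PE/PG (7:3) SUVs, peptide/lipid 1:100. Trp excited at 295 nm. Values corrected for dilution and vesicle-blank scatter, then fitted to Stern–Volmer F0/F = 1 + KSV[Q].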

Data set [6] is described as follows: Binding affinity to PC/Chol lipid vesicles assessed as decrease in acrylamide-induced tryptophan fluorescence quenching at 1 uM. It counts as physicochemical. The method, boiled down:
as §2

A short description of data set [7]: Binding affinity to PC/Chol lipid vesicles assessed as induction of large blue shift at 1 uM by fluorescence assay. It counts as physicochemical.
Data set [8] is described as follows: Binding affinity to PE/PG lipid vesicles assessed as induction of large blue shift at 1 uM by fluorescence assay. It counts as physicochemical.
A short description of data set [9]: Induction of dissipation of diffusion potential in PC/Chol lipid vesicles by fluorescence assay. It counts as physicochemical. The method, boiled down: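 SUVs of PC/Chol (8:1 w/w) or PE/PG (7:3 w/w) treated with peptide. Dissipation of diffusion potential taken as percentage fluorescence recovery ~5 min after peptide addition, with valinomycin used for reference levels. Plotted against peptide/lipid molar ratio.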

In data set [10] the test system is Staphylococcus aureus. Briefly: Bactericidal activity against Staphylococcus aureus ATCC 9144 assessed as induction of membrane depolarization at up to 7 uM by DiSC3(5) staining-based fluorescence assay. It counts as functional, organism-based. In a few lines: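 Membrane potential dye diS-C3-5 preincubated 1 h with hRBC or S. aureus suspensions; I0 is steady-state fluorescence after this incubation. Peptide then added at varying concentrations. Depolarization expressed as percentage fluorescence recovery (Ft) versus peptide concentration.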

For data set [11], the system named is Escherichia coli. Briefly: Bactericidal activity against Escherichia coli ATCC 10536 assessed as induction of membrane damage at 5 uM after 30 mins by propidium iodide staining-based flow cytometric analysis. It counts as functional, organism-based. In a few lines:
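Mid-log E. coli incubated with peptide (~5.0 μM) 30 min at 37 °C with shaking. Cells washed twice in PBS, stained with propidium iodide 30 min at 4 °C, washed and resuspended. 10000 events per sample by flow cytometry, compared with peptide-free control.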
In general terms: A flow cytometer gives signals particle by particle.

Data set [12] can be described thus: Cytotoxicity against human RBC assessed as induction of membrane damage at 25 uM after 5 mins by annexin V-FITC staining-based FACS flow cytometric analysis. It counts as cell-based. The following applies: erythrocyte. The method, boiled down:
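hRBCs (~3.0 × 10^7 cells/mL) treated with peptide (~25.0 μM) for 5 min at room temperature. Stained with FITC-annexin V and analysed by flow cytometry, 10000 events, compared with untreated control.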

In data set [13] the test system is Escherichia coli. Nature of the data set: Drug uptake in Escherichia coli ATCC 10536 assessed as membrane localization at 3 uM after 30 mins by confocal microscopic analysis. It counts as ADME, organism-based. As to conditions: in vivo, 0.5 h. The method, boiled down: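 E. coli (~10^6 CFU/mL) in LB incubated with fluorescent-labeled peptide (~3.0 μM) for half an hour. Cells centrifuged, washed and imaged by confocal microscopy (DIC and fluorescence).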

The subject of the next data set is Aspergillus fumigatus. Nature of the data set: Antifungal activity against Aspergillus fumigatus after 72 hrs by NCCLS microbroth dilution method. It counts as functional. The method, boiled down: (§3)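 Microbroth dilution in MOPS-buffered RPMI 1640 following NCCLS guidelines. Inoculum 1−5 × 10^3 cells/mL, peptide range 50−0.36 (mass/mL). Plates held in a moist chamber at 35 °C and A492 read after 48 h (Candida spp.), 72 h (A. fumigatus, S. schenckii, C. neoformans) or 96 h (T. mentagrophytes). MIC taken as 90% growth inhibition versus growth control.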
Background: In broth dilution the organism is exposed to a series of concentrations in liquid medium.

The next data set relates to Sporothrix schenckii. Briefly: Antifungal activity against Sporothrix schenckii after 72 hrs by NCCLS microbroth dilution method. It counts as functional. In a few lines:
as §3

Another data set deals with Candida parapsilosis. Briefly: Antifungal activity against Candida parapsilosis ATCC 22019 after 48 hrs by NCCLS microbroth dilution method. It counts as functional. As to conditions: Lodderomyces parapsilosis, ATCC 22019, 48 h. In a few lines:
as §3

In a further data set the test system is Cryptococcus neoformans. Briefly: Antifungal activity against Cryptococcus neoformans after 72 hrs by NCCLS microbroth dilution method. It counts as functional. In a few lines:
as §3

A further data set relates to Candida albicans. Briefly: Antifungal activity against Candida albicans after 48 hrs by NCCLS microbroth dilution method. It counts as functional. The method, boiled down:
as §3

The test system of a further data set is Klebsiella pneumoniae. Briefly: Antibacterial activity against Klebsiella pneumoniae ATCC 27736 after 18 hrs by broth dilution method. It counts as functional. The following applies: ATCC 27736, 18 h. In a few lines: (§4)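 Bacteria grown aerobically at 37 °C in Mueller-Hinton broth to mid-log phase (OD600), diluted to ~10^6 cfu/mL, then mixed 1:1 with 2-fold serial peptide dilutions in water. Incubation ~18 h at 37 °C before MIC read-out (μM).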

Data set [14] deals with Staphylococcus aureus. Nature of the data set: Antibacterial activity against methicillin-resistant Staphylococcus aureus after 18 hrs by broth dilution method. It counts as functional. In a few lines:
as §4

The subject of data set [15] is Staphylococcus epidermidis. Briefly: Antibacterial activity against Staphylococcus epidermidis NRRL B-4268 after 18 hrs by broth dilution method. It counts as functional. The following applies: NRRL B-4268, 18 h. In a few lines: as §4
Data set [16] can be described thus: Cytotoxicity against human RBC assessed as hemolysis at 60 uM. It counts as cell-based, Erythrocyte. As to conditions: red blood cells (RBC), read-out: Activity. The method, boiled down:
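hRBCs in PBS exposed to peptide. Hemoglobin release read as supernatant absorbance at 540 nm. Hemolysis % = (Asample − Ablank)/(Atriton − Ablank) × 100, with PBS blank and 0.2% Triton X-100 (final) as 100% reference.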

For data set [17], the system named is RAW264.7. Nature of the data set: Antiinflammatory activity in mouse RAW264.7 cells assessed as inhibition of LPS-induced TNFalpha secretion at 1.5 to 4.5 uM after 12 hrs by ELISA. It counts as functional, cell-based. The method, boiled down: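 RAW 264.7 cells treated with LPS alone or LPS plus peptide. TNF-α and IL-6 measured by ELISA in culture supernatant and expressed as percentage inhibition of LPS-induced secretion. Mean of three independent experiments, SD shown.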

Data set [18] is described as follows: Drug uptake in human RBC assessed as membrane localization at 9 uM after 10 to 30 mins by confocal microscopic analysis. It counts as ADME. The following applies: erythrocyte. The method, boiled down:
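Fresh hRBCs (3% in PBS) incubated with NBD-labeled peptide (~9.0 μM) for 10–30 min at 37 °C. Washed, fixed in 2% paraformaldehyde 10 min, and imaged by confocal microscopy at constant photomultiplier setting.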

As to `C[C@H](N)C(=O)O` [ALANINE], the inhibition with Lipopolysaccharide (LPS) [1] came to 7%. The result in the data set with Lipopolysaccharide (LPS) [2], in the data set on RAW264.7 [3], with RAW264.7 [4], in the data set on Staphylococcus aureus [10] and in the data set on Escherichia coli [11] was Active. For the same compound, the Activity entry in data set [5] is listed as “Active”; in [6], “Not Active”; in data set [7], “Not Active”; in [8] it was “Active”; in data set [9], “Active”; in data set [12], “Non-toxic”. In addition, the Drug uptake entry in the data set with Escherichia coli [13] is on record as “Active”; in data set [18], “Not Active”. For the same compound, the MIC in the data set on Aspergillus fumigatus was greater than 25 µM; with Sporothrix schenckii, 25 µM (≈ 2.23 µg/mL); in the data set with Candida parapsilosis, 25 µM (≈ 2.23 µg/mL); against Cryptococcus neoformans, greater than 25 µM; against Candida albicans, greater than 25 µM; against Klebsiella pneumoniae, 25 µM (≈ 2.23 µg/mL). For the same compound, the MIC is greater than 25 µM in the data set on Staphylococcus aureus [14] and 8 µM (≈ 0.713 µg/mL) in data set [15]. Besides, in data set [16], the hemolysis at 60 µM turned out to be 1%. For the same compound, the inhibition entry with RAW264.7 [17] was “Active”.
`CC(C)C[C@H](N)C(=O)O` [LEUCINE]: the inhibition in the data set with Lipopolysaccharide (LPS) [1] was found to be 90%. Besides, the result in the data set on Lipopolysaccharide (LPS) [2], in the data set with RAW264.7 [3], with RAW264.7 [4], in the data set with Staphylococcus aureus [10] and in the data set with Escherichia coli [11] was Active. The Activity result is given as “Active” in data set [5]; “Active” in data set [6]; “Active” in data set [7]; “Active” in data set [8]; “Active” in [9]; “Toxic” in data set [12]. The Drug uptake entry (in the data set with Escherichia coli [13]; in data set [18]) was “Active” in each case. The MIC against Aspergillus fumigatus turned out to be 3.1 µM (≈ 0.407 µg/mL); against Sporothrix schenckii, 1.56 µM (≈ 0.205 µg/mL); in the data set on Candida parapsilosis it was 3 µM (≈ 0.394 µg/mL); against Cryptococcus neoformans it was 6.1 µM (≈ 0.8 µg/mL); in the data set with Candida albicans, 3.1 µM (≈ 0.407 µg/mL); with Klebsiella pneumoniae, 6.2 µM (≈ 0.813 µg/mL). In addition, the minimum inhibitory concentration (MIC) is 6.25 µM (≈ 0.82 µg/mL) in the data set on Staphylococcus aureus [14] and 12.1 µM (≈ 1.59 µg/mL) in [15]. In addition, in data set [16], the hemolysis at 60 µM amounted to 80%. In addition, the inhibition result in the data set with RAW264.7 [17] was “Active”.
As for `CC(C)[C@H](N)C(=O)O` [VALINE], the inhibition with Lipopolysaccharide (LPS) [1] was found to be 22%. In addition, the outcome in the data set on Lipopolysaccharide (LPS) [2], in the data set on RAW264.7 [3], with RAW264.7 [4], with Staphylococcus aureus [10] and in the data set on Escherichia coli [11] was Active. Moreover, the Activity result in data set [5] is given as “Active”; in [6], “Not Active”; in [7], “Not Active”; in data set [8] it was “Active”; in data set [9], “Active”; in data set [12] it was “Non-toxic”. Moreover, the Drug uptake entry (with Escherichia coli [13]; in data set [18]) was “Active” throughout. Moreover, the minimum inhibitory concentration (MIC) with Aspergillus fumigatus is 8.4 µM (≈ 0.984 µg/mL); in the data set with Sporothrix schenckii it was 6 µM (≈ 0.703 µg/mL); with Candida parapsilosis it was 1.5 µM (≈ 0.176 µg/mL); against Cryptococcus neoformans, 8.4 µM (≈ 0.984 µg/mL); with Candida albicans it was 9.6 µM (≈ 1.12 µg/mL); in the data set on Klebsiella pneumoniae it was 3.2 µM (≈ 0.375 µg/mL). The minimal inhibitory concentration (MIC) against Staphylococcus aureus [14] was 12.5 µM (≈ 1.46 µg/mL); in data set [15] it was 6 µM (≈ 0.703 µg/mL). Moreover, the hemolysis at 60 µM in [16] was found to be 10%. Also, the inhibition result in the data set with RAW264.7 [17] was “Active”.
